Columns and labels:
[1] = target: T1, GABA-A receptor; anion channel (Bos taurus) (UniProt P10063+P08220+P20237+P08219+P10064+P22300); assay: Percentage inhibition of [3H]Ro-151788 binding to GABA-A benzodiazepine receptor in bovine brain membrane at 10 uM; assay type: cell membranes
Procedure, shortened: (§1)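 Washed bovine cerebral cortex membranes, with endogenous GABA removed by Triton X-100/37 °C washes, incubated with ~0.2 nM [3H]Ro15-1788 (Kd 0.60 nM) in 50 mM Tris-citrate pH 7.4 for 90 min at 0 °C, then filtered. Nonspecific binding defined with 10 μM diazepam. Screening at 10 μM; Ki from IC50 by Cheng–Prusoff; five determinations, mean ± SEM.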

[2] = target: GABA-A receptor; anion channel; assay: Displacement of [3H]Ro-151788 from GABA-A benzodiazepine receptor of bovine brain membranes; assay type: cell membranes, Bos taurus; procedure, shortened: as §1
[3] = tested on: Mus musculus; assay: (§2) Anticonvulsant activity against MES-induced hindlimb extension at 100 mg/kg dose; assay type: functional
[4] = tested on: Mus musculus; assay: (§3) Anticonvulsant activity against MES-induced hindlimb extension at 30 mg/kg dose; assay type: functional
[5] = tested on: Mus musculus; assay: (§4) Anticonvulsant activity against MES-induced hindlimb extension at 300 mg/kg dose; assay type: functional
[6] = tested on: Mus musculus; assay: Antianxiety activity was measured based on light/dark box thus calculated no of crosses of mice at 100 mg/kg dose; assay type: functional
Procedure, shortened: (§5)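 Male Swiss-Webster mice, 22–26 g, dosed orally with drug or 1% CMC vehicle (10 mL/kg), placed 30 min later in the centre of the lit side of a two-compartment light/dark box (60-W bulb 400 mm above the white floor). Time in the lit side and number of crossings counted over 5 min. Student's t-test.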

[7] = tested on: Mus musculus; assay: Antianxiety activity was measured based on light/dark box thus calculated no of crosses of mice at 3 mg/kg dose; assay type: functional; procedure, shortened: as §5
[8] = tested on: Mus musculus; assay: Antianxiety activity was measured based on light/dark box thus calculated no of crosses of mice at 30 mg/kg dose; assay type: functional; procedure, shortened: as §5
[9] = tested on: Mus musculus; assay: as §2; assay type: organism-based; design: dose 100 mg/kg; details: in vivo
Procedure, shortened: (§6)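 Male Swiss-Webster mice (22–26 g) received drug in 1% CMC (10 mL/kg) 30 min before maximal electroshock through transcorneal electrodes (40 mA, 50 Hz, 0.2 s). The end point was tonic hindlimb extension, and lethality was also noted. The incidence of non-convulsing mice was analysed by χ² test.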

[10] = tested on: Mus musculus; assay: Muscle relaxant effect measured by rotarod test at 100 mg/Kg dose in mice; assay type: functional
Procedure, shortened: (§7)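 Motor coordination on the rota rod in male Swiss-Webster mice (22–26 g) after oral dosing in 1% CMC (10 mL/kg), tested 30 min post-dose. Student's t-test.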

[11] = tested on: Mus musculus; assay: as §3; assay type: ADME, organism-based; design: dose 30 mg/kg; details: in vivo; procedure, shortened: as §6
[12] = tested on: Mus musculus; assay: as §4; assay type: ADME, organism-based; design: dose 300 mg/kg; details: in vivo; procedure, shortened: as §6
[13] = tested on: Mus musculus; assay: Muscle relaxant effect measured by rotarod test at 30 mg/Kg dose in mice; assay type: functional; procedure, shortened: as §7
[14] = tested on: Mus musculus; assay: Muscle relaxant effect measured by rotarod test at 300 mg/Kg dose in mice; assay type: functional; procedure, shortened: as §7
[15] = tested on: Mus musculus; assay: Antianxiety activity was measured based on light/dark box thus calculated % time in light of mice at 100 mg/kg dose; assay type: functional; procedure, shortened: as §5
[16] = tested on: Mus musculus; assay: Antianxiety activity was measured based on light/dark box thus calculated % time in light of mice at 3 mg/kg dose; assay type: functional; procedure, shortened: as §5
[17] = tested on: Mus musculus; assay: Anticonvulsant activity against PTZ induced atacks at 100 mg/kg dose; assay type: functional
[18] = tested on: Mus musculus; assay: Anticonvulsant activity against PTZ induced atacks at 300 mg/kg dose; assay type: functional
[19] = target: T1, GABA-A receptor; anion channel (Bos taurus); assay: The GABA ratio (GR) = IC50 compound + 10 uM GABA, performed in five independent experiments was calculated for the compound.; assay type: protein-complex assay
Procedure, shortened: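 [3H]Ro15-1788 displacement from GABA-depleted bovine cortex membranes (0.2 nM ligand, 90 min, 0 °C, Tris-citrate pH 7.4). IC50 measured without and with 10 μM GABA and the ratio taken; five independent experiments.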

[20] = tested on: Mus musculus; assay: Antianxiety activity was measured based on light/dark box thus calculated % time in light of mice at 10 mg/kg dose; assay type: functional; procedure, shortened: as §5
[21] = tested on: Mus musculus; assay: Antianxiety activity was measured based on light/dark box thus calculated % time in light of mice at 30 mg/kg dose; assay type: functional; procedure, shortened: as §5
[22] = tested on: Mus musculus; assay: Anticonvulsant activity against PTZ induced atacks at 30 mg/kg dose; assay type: functional
[23] = tested on: Mus musculus; assay: Antianxiety activity was measured based on light/dark box thus calculated no of crosses of mice at 10 mg/kg dose; assay type: functional; procedure, shortened: as §5
[24] = tested on: Mus musculus; assay: The antianxiety activity for the compound at a dose of 0.3 mg/kg was evaluated as number of crosses by mice in the light/dark box experiment. p<0.05; assay type: functional
[25] = tested on: Mus musculus; assay: The antianxiety activity for the compound at a dose of 1 mg/kg was evaluated as number of crosses by mice in the light/dark box experiment.; assay type: functional
[26] = tested on: Mus musculus; assay: The antianxiety activity for the compound at a dose of 3 mg/kg was evaluated as number of crosses by mice in the light/dark box experiment.; assay type: functional
[27] = tested on: Mus musculus; assay: Muscle relaxant effect measured by rotarod test at 0.1 mg/Kg dose in mice; assay type: functional
[28] = tested on: Mus musculus; assay: Muscle relaxant effect measured by rotarod test at 0.3 mg/Kg dose in mice; assay type: functional
[29] = tested on: Mus musculus; assay: Muscle relaxant effect measured by rotarod test at 1 mg/Kg dose in mice; assay type: functional
[30] = tested on: Mus musculus; assay: Muscle relaxant effect measured by rotarod test at 3 mg/Kg dose in mice; assay type: functional
[31] = tested on: Mus musculus; assay: The percentage time in light by the animals was calculated for the compound at a dose of 0.3 mg/kg in the light/dark box experiment.; assay type: functional
[32] = tested on: Mus musculus; assay: The percentage time in light by the animals was calculated for the compound at a dose of 1 mg/kg in the light/dark box experiment*** indicates P<0.001.; assay type: functional
[33] = tested on: Mus musculus; assay: The percentage time in light by the animals was calculated for the compound at a dose of 3 mg/kg in the light/dark box experiment.; assay type: functional
[34] = species on record: Mus musculus; assay: Anticonvulsant activity against PTZ induced atacks; assay type: functional
Procedure, shortened: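 Male Swiss-Webster mice (22–26 g) received drug in 1% CMC (10 mL/kg) 30 min before the test, or flumazenil 40 min before. Pentylenetetrazole was then given at 75 mg/kg sc, and generalized tonic-clonic seizures were scored over the following 30 min. The incidence of non-convulsing mice was analysed by χ² test.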

[35] = species on record: Mus musculus; assay: Antianxiety activity was measured based on light/dark box thus calculated no of crosses of mice; assay type: functional
[36] = species on record: Mus musculus; assay: Muscle relaxant effect measured by rotarod test; assay type: functional
[37] = species on record: Mus musculus; assay: Antianxiety activity was measured based on light/dark box thus calculated % time in light of mice; assay type: functional
[38] = tested on: Mus musculus; assay: Antianxiolytic activity in mice as no of crosses on light/dark box at 100 mg/kg 13c and 1 mg/kg Diazepam; assay type: functional
[39] = tested on: Mus musculus; assay: Muscle relaxant effect in rotarod test at 100 mg/kg 13c and 0.3 mg/kg Diazepam; assay type: functional
[40] = tested on: Mus musculus; assay: Muscle relaxant effect in rotarod test at 100 mg/kg 13c and 1 mg/kg Diazepam; assay type: functional
[41] = tested on: Mus musculus; assay: Antianxiolytic activity in mice as percent time in light of light/dark box at 100 mg/kg 13c and 1 mg/kg Diazepam; assay type: functional
[42] = tested on: Mus musculus; assay: Anticonvulsant activity against PTZ induced seizures in mice at 100 mg/kg dose with 0.3 mg/kg Diazepam; assay type: functional
[43] = tested on: Mus musculus; assay: Anticonvulsant activity against PTZ induced seizures at 100 mg/kg dose with 1 mg/kg Diazepam; assay type: functional

SMILES: Cc1nc(-c2cnn3c2n[n+]([O-])c2ccc(Cl)cc23)nn1C
- inhibition [1]: 0%

SMILES: CN(C)/C=N/C(=O)c1cnn2c1n[n+]([O-])c1ccc(Cl)cc12
- inhibition [1]: 48.9%

SMILES: [O-][n+]1nc2c(-c3cccs3)cnn2c2cc(Cl)ccc21
- Ki [2]: 10.3 nM
- inhibition [1]: 82%
- Extension [3]: 0%
- Extension [4]: 0%
- Extension [5]: 0%
- No. of crosses [6]: 18.4
- No. of crosses [7]: 15
- No. of crosses [8]: 17.6
- Lethality [9]: 20%
- No. of falls [10]: 0.08
- Lethality [11]: 18.2%
- Lethality [12]: 8.3%
- No. of falls [13]: 0
- No. of falls [14]: 0.2
- Time in flight [15]: 114.5%
- Time in flight [16]: 88.9%
- Atttacks [17]: 16.6%
- Atttacks [18]: 12.5%
- GR [19]: 1.54
- Time in flight [20]: 122.2%
- Time in flight [21]: 11.5%
- Atttacks [22]: 10%
- No. of crosses [23]: 20

SMILES: [O-][n+]1nc2c(-n3cccc3)cnn2c2cc(Cl)ccc21
- Ki [2]: 61.5 nM
- inhibition [1]: 87.5%
- GR [19]: 1.24

SMILES: CN1C(=O)CN=C(c2ccccc2)c2cc(Cl)ccc21 [DIAZEPAM]
- No. of crosses [24]: 22
- No. of crosses [25]: 28.5
- No. of crosses [26]: 16.5
- No. of falls [27]: 0.23
- No. of falls [28]: 0.56
- No. of falls [29]: 0.73
- No. of falls [30]: 1.4
- Time in light [31]: 95.5%
- Time in light [32]: 144.9%
- Time in light [33]: 211.1%

SMILES: CC(C)(C)OC(=O)Nc1cnn2c1n[n+]([O-])c1ccc(Cl)cc12
- inhibition [1]: 0%

SMILES: CCOC(=O)c1ncn2c1CN(C)C(=O)c1cc(F)ccc1-2 [FLUMAZENIL]
- Attacks [34]: 0%
- No. of crosses [35]: 15.2
- No. of falls [36]: 0.4
- Time in flight [37]: 114.8%

SMILES: O=CNC(=O)c1cnn2c1n[n+]([O-])c1ccc(Cl)cc12
- Ki [2]: 844 nM
- inhibition [1]: 85.5%
- Ratio [19]: 2.07

SMILES: C/C(=N\C(=O)c1cnn2c1n[n+]([O-])c1ccc(Cl)cc12)N(C)C
- inhibition [1]: 58.5%

SMILES: Cc1n[nH]c(-c2cnn3c2n[n+]([O-])c2ccc(Cl)cc23)n1
- inhibition [1]: 15.2%

SMILES: CN1C(=O)CN=C(c2ccccc2)c2cc(Cl)ccc21.[O-][n+]1nc2c(-c3cccs3)cnn2c2cc(Cl)ccc21
- No. of crosses [38]: 26.6
- No. of falls [39]: 0.5
- No. of falls [40]: 0.17
- Time in flight [41]: 130.9%
- Atttacks [42]: 50%
- Atttacks [43]: 100%

Reference: ChEMBL document CHEMBL1132244, “Benzodiazepine receptor ligands. 4. Synthesis and pharmacological evaluation of 3-heteroaryl-8-chloropyrazolo[5,1-c][1,2,4] benzotriazine 5-oxides” (J Med Chem, 1999)
